For test [1], the system named is Candida albicans. The test can be described thus: Antifungal activity against Candida albicans in yeast extract-peptone-glucose medium at 357 ug/ml after 48 hrs by disc diffusion assay. Type of test: functional. The note with it: read-out: DIZ. The gist of the method:
(§1)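 C. albicans cells at a set number were spread on YEPD agar, either plain or containing the cell-wall disruptant named in the line (SDS, Congo red or calcofluor white). Compound solution, or the reference solvent as control, was spotted onto 0.5 cm discs placed on the lawn. Plates were incubated at 30 °C and the inhibition zone diameter was measured.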
In general terms: In agar diffusion tests the substance spreads into inoculated agar from a disc or well.

Test [2] concerns Candida albicans. The test can be described thus: Antifungal activity against Candida albicans in yeast extract-peptone-glucose medium at 357 ug/ml after 48 hrs by disc diffusion assay in presence of 100 ug/ml of calcofluor white. The class given is functional. The gist of the method: as §1
The subject of test [3] is Candida albicans. The test can be described thus: Antifungal activity against Candida albicans in yeast extract-peptone-glucose medium at 357 ug/ml after 48 hrs by disc diffusion assay in presence of 150 ug/ml of congo red. The class given is functional. The method, boiled down:
as §1

Test [4] relates to Escherichia coli. The test can be described thus: Antibacterial activity against Escherichia coli harboring ampicillin-resistance gene encoding plasmid at 357 ug/ml after 24 hrs by disc diffusion assay. The class given is functional. The note with it: read-out: DIZ. The gist of the method:
(§2)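 Disc diffusion used an E. coli strain carrying a plasmid that encodes an ampicillin-resistance gene. Inhibition zone diameters were recorded and compared against the corresponding solvent controls.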

Test [5] deals with Candida albicans. As to the kind of experiment: Antifungal activity against Candida albicans in yeast extract-peptone-glucose medium at 257 ug/ml after 48 hrs by disc diffusion assay in presence of 150 ug/ml of congo red. Type of test: functional. The gist of the method:
(§3)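 Disc diffusion on YEPD agar containing a cell-wall-disrupting agent (SDS, Congo red or calcofluor white) and spread with a set number of C. albicans cells. Compound and reference solvent spotted on 0.5 cm discs. Incubated at 30 °C, then inhibition zone diameter measured against solvent.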

For test [6], the system named is Candida albicans. As to the kind of experiment: Antifungal activity against Candida albicans in yeast extract-peptone-glucose medium at 257 ug/ml after 48 hrs by disc diffusion assay. Type of test: functional. The following applies: read-out: DIZ. The method, boiled down: (§4)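 Solid-phase assay on YEPD agar spread with a set number of C. albicans cells. Compound solution and reference solvent spotted onto 0.5 cm discs. Plates incubated at 30 °C, and inhibition zone diameter measured against solvent control.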

The subject of test [7] is Candida albicans. As to the kind of experiment: Antifungal activity against Candida albicans in yeast extract-peptone-glucose medium at 257 ug/ml after 48 hrs by disc diffusion assay in presence of 100 ug/ml of calcofluor white. Type of test: functional. The gist of the method:
as §3

The test system of test [8] is Candida albicans. As to the kind of experiment: Antifungal activity against Candida albicans in synthetic dextrose minimal medium after 48 hrs by ELISA based serial dilution method.
In test [9] the test system is Candida albicans. As to the kind of experiment: Antifungal activity against Candida albicans in yeast extract-peptone-glucose medium at 257 ug/ml after 48 hrs by disc diffusion assay in presence of […]. The class given is functional. The following applies: in the assay text read “20 ug/ml” for “150 ug/ml”. The method, boiled down: (§5)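 Tests whether compounds enhance the toxicity of rhodamine 6G, a substrate of the Cdr1p/Cdr2p drug pumps. YEPD agar containing R6G spread with C. albicans. Compound and solvent spotted on 0.5 cm discs, incubated at 30 °C, and zone diameter read relative to solvent control.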

The test system of test [10] is Escherichia coli. As to the kind of experiment: Antibacterial activity against Escherichia coli harboring ampicillin-resistance gene encoding plasmid at 257 ug/ml after 24 hrs by disc diffusion assay. The class given is functional. The following applies: read-out: DIZ. The method, boiled down: as §2
Test [11] has as its system Candida albicans. As to the kind of experiment: Antifungal activity against Candida albicans in yeast extract-peptone-glucose medium at 257 ug/ml after 48 hrs by disc diffusion assay in presence of 0.01% of sodium dodecylsulphate. The class given is functional. The note with it: read-out: DIZ. The method, boiled down:
as §3

Test [12] has as its system Candida albicans. As to the kind of experiment: Antifungal activity against Candida albicans in yeast extract-peptone-glucose medium at 187 ug/ml after 48 hrs by disc diffusion assay in presence of […]. Type of test: functional. The gist of the method:
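This is a C. albicans disc diffusion on YEPD agar containing rhodamine 6G, a substrate of the Cdr1p/Cdr2p ATP-dependent efflux pumps, to test for enhanced R6G toxicity. A set number of cells was spread, and 0.5 cm discs were spotted with compound solution or reference solvent. Plates were incubated at 30 °C and the zone diameter was measured.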

In test [13] the test system is Candida albicans. The test can be described thus: Antifungal activity against Candida albicans in yeast extract-peptone-glucose medium at 187 ug/ml after 48 hrs by disc diffusion assay in presence of 150 ug/ml of congo red. Type of test: functional. The method, boiled down:
as §1

The subject of test [14] is Escherichia coli. As to the kind of experiment: Antibacterial activity against Escherichia coli harboring ampicillin-resistance gene encoding plasmid at 187 ug/ml after 24 hrs by disc diffusion assay. The following applies: read-out: DIZ. Type of test: functional. The gist of the method: as §2
Test [15] relates to Candida albicans. The test can be described thus: Antifungal activity against Candida albicans in yeast extract-peptone-glucose medium at 187 ug/ml after 48 hrs by disc diffusion assay in presence of 0.01% of sodium dodecylsulphate. The class given is functional. The following applies: read-out: DIZ. The gist of the method: as §1
Test [16] relates to Candida albicans. As to the kind of experiment: Antifungal activity against Candida albicans in yeast extract-peptone-glucose medium at 187 ug/ml after 48 hrs by disc diffusion assay in presence of 100 ug/ml of calcofluor white. The class given is functional. The method, boiled down:
as §1

Test [17] deals with Candida albicans. As to the kind of experiment: Antifungal activity against Candida albicans in yeast extract-peptone-glucose medium at 187 ug/ml after 48 hrs by disc diffusion assay. The class given is functional. The note with it: read-out: DIZ. The method, boiled down: as §1
In test [18] the test system is Candida albicans. As to the kind of experiment: Antifungal activity against Candida albicans in yeast extract-peptone-glucose medium at 600 ug/ml after 48 hrs by disc diffusion assay in presence of 150 ug/ml of congo red. Type of test: functional. The method, boiled down: as §3
Test [19] deals with Candida albicans. The test can be described thus: Antifungal activity against Candida albicans in yeast extract-peptone-glucose medium at 600 ug/ml after 48 hrs by disc diffusion assay in presence of 0.01% of sodium dodecylsulphate. Type of test: functional. The note with it: read-out: DIZ. The method, boiled down: as §3
The subject of test [20] is Candida albicans. The test can be described thus: Antifungal activity against Candida albicans in yeast extract-peptone-glucose medium at 600 ug/ml after 48 hrs by disc diffusion assay in presence of […]. The class given is functional. The note with it: in the assay text read “20 ug/ml” for “150 ug/ml”. The method, boiled down:
as §5

In test [21] the test system is Candida albicans. As to the kind of experiment: Antifungal activity against Candida albicans in yeast extract-peptone-glucose medium at 600 ug/ml after 48 hrs by disc diffusion assay. The class given is functional. The note with it: read-out: DIZ. The method, boiled down: as §4
Test [22] has as its system Candida albicans. The test can be described thus: Antifungal activity against Candida albicans in yeast extract-peptone-glucose medium at 600 ug/ml after 48 hrs by disc diffusion assay in presence of 100 ug/ml of calcofluor white. The class given is functional. The gist of the method:
as §3

In test [23] the test system is Escherichia coli. As to the kind of experiment: Antibacterial activity against Escherichia coli harboring ampicillin-resistance gene encoding plasmid at 600 ug/ml after 24 hrs by disc diffusion assay. The note with it: read-out: DIZ. Type of test: functional. The gist of the method: as §2

For the molecule `O=C(C(=O)N1CCOCC1)c1cn(CCCCCCn2cc(C(=O)C(=O)N3CCOCC3)c3ccccc32)c2ccccc12`, the zone of inhibition at 357 µg/mL worked out at 5.5 mm with Candida albicans [1] and 7.5 mm in the test with Escherichia coli [4]. The “diameter of the inhibition zone (DIZ)” value with Candida albicans [2] and in the test on Candida albicans [3] was 6.5 mm each time.
On to `O=C(C(=O)N1CCCC1)c1cn(CCCn2cc(C(=O)C(=O)N3CCCC3)c3cc(Br)ccc32)c2ccc(Br)cc12`, for which the “diameter of the inhibition zone (DIZ)” value with Candida albicans [5] is reported as 11.5 mm; in the test with Candida albicans [7], 11.5 mm; with Candida albicans [9], 12 mm. Also, the zone of inhibition at 257 µg/mL in the test on Candida albicans [6] worked out at 11.5 mm; in the test with Escherichia coli [10], 13.5 mm; in the test on Candida albicans [11], 11.5 mm. The molecule further registered a half-maximal inhibitory concentration (IC50) with Candida albicans [8] of 29.2 mM.
`O=C(C(=O)N1CCCC1)c1cn(Cc2ccc(Cn3cc(C(=O)C(=O)N4CCCC4)c4ccccc43)cc2)c2ccccc12`: the “diameter of the inhibition zone (DIZ)” value in the test with Candida albicans [12] is on record as 7 mm; in the test on Candida albicans [13], 7 mm; in the test with Candida albicans [16] it was 6.5 mm. For the same molecule, the results for the zone of inhibition at 187 µg/mL with Escherichia coli [14], in the test on Candida albicans [15] and with Candida albicans [17] were 7 mm, 8 mm and 7.5 mm, respectively.
Consider `O=C(NCc1ccccc1)C(=O)c1cn(Cc2ccc(Cn3cc(C(=O)C(=O)NCc4ccccc4)c4ccccc43)cc2)c2ccccc12`, for which the “diameter of the inhibition zone (DIZ)” value in the test on Candida albicans [18] is 10.5 mm; in the test with Candida albicans [20] it was 11 mm; in the test with Candida albicans [22], 11.5 mm. Besides, the zone of inhibition at 600 µg/mL turned out to be 12.5 mm in the test with Candida albicans [19], 12.5 mm in the test with Candida albicans [21] and 9 mm in the test on Escherichia coli [23]. This molecule had an IC50 in the test with Candida albicans [8] of 0.02 mM.

A word on the IC50: it is the concentration needed to halve the response being measured.

Source of the values: ChEMBL document CHEMBL1777792, “Synthesis and evaluation of indole-based new scaffolds for antimicrobial activities--identification of promising candidates” (Bioorg Med Chem Lett, 2011).
